This note sets out measurements from the RNAGym collection of RNA variant scans (doi:10.1126/science.aae0568).

First the molecules themselves.
B1: tRNA (parent)
chain: GUUCCGUUGGCGUAAUGGUAACGCGUCUCCCUCCUAAGGAGAAGACUGCGGGUUCGAGUCCCGUACGGAACG

Fewer inactive variants are shown than the library holds.

This data set covers variants of B1. The data set can be described thus: yeast fitness relative to wild type (ratio to wild type); higher = fitter; tRNA-Arg(CCU), competitive growth, 37 C, YPD. A digest of the protocol: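 Genotype frequency changes were the basis for Darwinian fitness relative to wild type. The frequencies came from 100-nucleotide paired-end sequencing of gene amplicons from the start population and each end population of pooled yeast strains with tRNA-Arg(CCU) gene variants at the native locus. Competition ran in YPD at 37°C for 24 hours in six replicates, genotypes needed ≥ 100 starting reads, and estimates < 0.5 were set to 0.5.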
On to U26A G39A G41C U54C, for which the yeast fitness was not above 0.5.
Regarding G25C A42U A43G U53C A65G, the yeast fitness is not above 0.5.
Take G25A U32A U53A: the yeast fitness is not above 0.5.
As to U26A A42G G48C C62G, the yeast fitness is not above 0.5.
In the case of G25A C31U G41U it was 0.739; in that of U26A C34G G56A, 0.565; in that of U26A C31A A42G C55G, not above 0.5.
The same measure for G25C A42U: 0.869.
In the case of G25U U64A it was 0.687; in that of G25A A43C C60A, 0.544; in that of G25C C29U, 0.688.
For G25C C29G, the yeast fitness was 0.703.
The same measure for G25A G38C G48A C60U: not above 0.5; for G25C C31U U32A: not above 0.5; for G25A C27U A69C: 0.73.
In the case of G25C C61A it was 0.75; in that of C24U U59A, 0.875; in that of G25A C31A, 0.671.
Turning to G25A C31U, the yeast fitness is 0.923.
Consider G25A C31G, for which the yeast fitness was found to be 0.906.
In the case of G25A C55A it was 0.725.
As for G25A C55U, the yeast fitness stood at 0.84.
Consider G25A C49U C55U, for which the yeast fitness was determined as 0.683.
In the case of G25C A69U it was 0.929.
The same measure for G25A C34U A65U: 0.671; for U26A C27A U28A C34U G68A A69C: 0.534; for U26A A57C G67A A69U: 0.58.
The same measure for G25C G51A A65G: 0.742.
Turning to G25A U32C G41A, the yeast fitness stood at 0.546.
On to G25C C29U A65C A70U, for which the yeast fitness was not above 0.5.
The same measure for G25C G48A: 0.951; for G25A C62U G68A: 0.641.
Take G25C G41C G48C: the yeast fitness was not above 0.5.
In the case of U26A A40G, the yeast fitness was found to be 0.657.
The same measure for G25A C30G G58C C66A: not above 0.5; for U26A C30A A37C A43U G51C: 0.595; for U26A C31U A65C: 0.691.
On to G25C C33G A43C A57C G63C, for which the yeast fitness is not above 0.5.
The same measure for G25C U26A C61A: not above 0.5; for G25A A65U G68C: 0.657.
The same measure for U26A A42C A45G C49U: not above 0.5.
The same measure for G25A A40U A45G C60A: not above 0.5; for G25A C30G U59C C66A: not above 0.5.
Consider U26A G48A C62A, for which the yeast fitness was determined as 0.605.
In the case of U26A A43U A65U it was 0.618; in that of G25A G41A G67A, 0.59.
As for G25C C29G C30U C49G, the yeast fitness amounted to 0.61.
Regarding G25A C33G A57G G58A U59C A65U, the yeast fitness is not above 0.5.
For U26A C31G, the yeast fitness amounted to 0.942.
In the case of G25C A65G it was 1; in that of G25A U32A U53A A70C, not above 0.5.
In the case of G25A C61U G63C it was 0.528.
On to G25A G41A C61A A65U, for which the yeast fitness is not above 0.5.
G25C C30U A69C: the yeast fitness came out at 0.606.
The same measure for G25U A36U G56C: not above 0.5.
G25C C33U C49A U53A: the yeast fitness is not above 0.5.
The same measure for G25C A45C A70C: 0.677; for G25U C30A C46A: 0.581; for G25A C29U C66U: 0.747.
In the case of U26A G52C it was 0.645.
In the case of U26A C46A C62G it was 0.797; in that of G25C A43U G50A, 0.704.
For the variant G25A A69U, the yeast fitness came out at 1.04.
For the variant G25A C33A A40G A70C, the yeast fitness is not above 0.5.
Turning to G25A A43G G48C, the yeast fitness was 0.573.
In the case of G25C G48A G63A A69G it was not above 0.5; in that of G25A U47G C49A, 0.548; in that of G25A A45U C62A, 0.54.
In the case of U26A A40G G58C G67U it was 0.556; in that of G25C C27A C66U, not above 0.5; in that of U26A A45G C66G G67U, not above 0.5.
In the case of G25A U26G it was 0.805; in that of G25A U26C, 0.947; in that of G25C C31A A65C, 0.678.
On to G25C C31G C61G C66G, for which the yeast fitness was found to be 0.674.
Take U26A A36U: the yeast fitness was 0.606.
The same measure for G25C C34G G51A: not above 0.5; for G25A C31U A43C A57C: not above 0.5; for G25U A65U: 1.02.
On to G25C G44A, for which the yeast fitness amounted to 0.97.
G25A A37C G68U: the yeast fitness came out at 0.702.
In the case of G25C U32G G38A C61U it was not above 0.5; in that of G25C G38C C49U A57U C66A, 0.571; in that of G25A A57U, 0.772.
Consider G25A A57C, for which the yeast fitness was 0.697.
The same measure for G25A A57G: 1.08.
The same measure for G25U C29G A42C C66U G67A: not above 0.5; for U26A A37G U64A: not above 0.5; for G25C C46A G58A G63U: 0.604.
On to G25C C49U G63A, for which the yeast fitness stood at 0.83.
As to U26A C30A C34A G48C, the yeast fitness was 0.583.
In the case of G25C G38A it was 0.951; in that of G25A A37C G51C A57G, not above 0.5; in that of G25C C29A U32A A65U, not above 0.5.
With G25A C31G A45U, the yeast fitness was determined as 0.612.
In the case of G25A C30A G67U it was 0.776.
The same measure for G25A G41C G58A: 0.975.
The same measure for U26A A37C C49U G56A: not above 0.5; for G25A A42C: 0.868.
Turning to U26A C30G A37C U59A, the yeast fitness is not above 0.5.
Take G25C G48A G68A: the yeast fitness worked out at 0.564.
On to G25A C46A G52C G68A, for which the yeast fitness was not above 0.5.
G25C C33A A43C G68A: the yeast fitness is not above 0.5.
In the case of G25A C29G A43C C61A A69U it was not above 0.5; in that of G25A G41A G51C C60U, not above 0.5.
The same measure for G25A G68A: 1.02; for G25C U28C A70C: 0.563.
The same measure for G25C A43U A45G: 0.518; for G25A C27U: 0.901; for G25C G63A: 0.955.
As for U26A C31U G48A, the yeast fitness was determined as 0.998.
In the case of G25A A40U U54C it was 0.565; in that of C24U U54A, 0.624.
Turning to C24U U54C, the yeast fitness amounted to 0.812.
The same measure for C24U U59C A69C: 0.618; for G25C U54G: 0.581; for G25C G39C G44C C49U C60U G68C: not above 0.5.
In the case of G25A A40C A65C it was 0.739; in that of G25A U28A A43U, 0.835; in that of G25A G41A C49U A69U, 0.574.
Regarding G25A A45U, the yeast fitness turned out to be 0.803.
The same measure for C24U U59A C60G: 0.754.
For U26A C61G A70U, the yeast fitness turned out to be 0.764.
With G25A C60A A69G, the yeast fitness is not above 0.5.
With U26A C27U A65G, the yeast fitness was 1.
In the case of G25A C62A A65C it was 0.517; in that of G25C C29U C34G, not above 0.5; in that of U26A C60A, 0.787.
The same measure for U26A C33U U53C: 0.54; for G25C C27G: 0.553.
Turning to U26A G51A, the yeast fitness worked out at 0.769.
The same measure for G25A G67A: 0.875.
In the case of G25C A45G G50A C62G it was not above 0.5; in that of U26A A65C, 0.946; in that of U26A G39A G41C, not above 0.5.
In the case of G25A C46U A57G, the yeast fitness turned out to be 0.676.
With G25C A43C C49U, the yeast fitness was 0.632.
The same measure for G25C G50A: 1; for G25A C60A C66U: not above 0.5; for G25A G48A: 0.981.
As for G25C C33A A57U A69U, the yeast fitness stood at 0.548.
In the case of G25A G52U U54C it was not above 0.5; in that of U26A G44C C55U G67U, 0.759; in that of G25A G44C G52A C62G A69G, not above 0.5.
The same measure for G25A C31G C55G: not above 0.5; for G25C A40G U47A A57C G63A: not above 0.5.
Take G25C C62G: the yeast fitness worked out at 0.877.
In the case of U26A C31U G48A A65G it was 0.683; in that of G25A C31A A45C G50A, 0.536; in that of G25A C29A A42G, not above 0.5.
For U26A C27U C29A A65G G68C, the yeast fitness was not above 0.5.
For the variant U26A C61A A65U, the yeast fitness was determined as 0.686.
The same measure for G25A A37U A40C: 0.68; for G25C U26G C46G C62G: not above 0.5.
As for G25A C60U, the yeast fitness stood at 0.808.
Consider G25C C30U A70C, for which the yeast fitness came to 0.596.
Take U26A C31G G63C: the yeast fitness is not above 0.5.
In the case of G25A A45U A57U it was not above 0.5; in that of G25A C31U G38C G48A, 0.651; in that of G25A U53A, 0.741.
In the case of G25A U53C it was 0.819; in that of G25C U28C C62U A70C, not above 0.5.
G25C G41C A70C: the yeast fitness was found to be 0.559.
In the case of G25C C34G it was 0.551; in that of G25C C29G U32G A43U G50A, not above 0.5.
The same measure for U26A A40C U54A: not above 0.5; for G25C G38C C60G: 0.747.
